Measurements from ChEMBL document CHEMBL1122467, “Hypolipidemic activity of phthalimide derivatives. 3. A comparison of phthalimide and 1,2-benzisothiazolin-3-one 1,1-dioxide derivatives to phthalimidine and 1,2-benzisothiazoline 1,1-dioxide congeners” (1983).

How the values were obtained:
Assay type in all cases: functional
Mus musculus [1] = experiment: Hypolipidemic activity (14th day serum triglyceride) at 20 mg/kg in CF1 male mice
Procedure, shortened: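 Separate group of male CF1 mice (~25 g) dosed ip at 20 (mg/kg)/day for 14 days, injections at 11:00 a.m. Bled by tail vein on day 14 into nonheparinized microcapillary tubes, centrifuged 3 min for serum. Triglycerides (mg %) measured on duplicate 50-µL serum samples. Given as % control.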

Mus musculus [2] = experiment: Hypolipidemic activity (16th day serum cholesterol) at 20 mg/kg in CF1 male mice
Procedure, shortened: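 Male CF1 mice (~25 g), given 20 (mg/kg)/day ip at 11:00 a.m. On day 16, tail-vein blood collected between 8:00 and 9:30 a.m. in alkali-free nonheparinized microcapillaries and centrifuged 3 min. Serum cholesterol (mg %) from duplicate 25-µL nonhemolyzed samples by modified Liebermann-Burchard reaction. Reported as % control.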

Mus musculus [3] = experiment: Hypolipidemic activity (9th day serum cholesterol) at 20 mg/kg in CF1 male mice
Procedure, shortened: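 Male CF1 mice (~25 g), dosed intraperitoneally at 20 (mg/kg)/day at 11:00 a.m. Tail-vein blood taken on day 9 between 8:00 and 9:30 a.m. into alkali-free nonheparinized microcapillary tubes, spun 3 min for serum. Cholesterol (mg %) in duplicate 25-µL nonhemolyzed serum samples by modified Liebermann-Burchard reaction. Expressed as % control.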

O=S1(=O)NCc2ccccc21
Control (Mus musculus [1]): 86%
Control (Mus musculus [2]): 80%
Control (Mus musculus [3]): 82%

O=C(O)CCCCCN1C(=O)c2ccccc2C1=O
Control (Mus musculus [1]): 51%
Control (Mus musculus [2]): 67%
Control (Mus musculus [3]): 81%

CCCCCN1C(=O)c2ccccc2C1=O
Control (Mus musculus [1]): 75%
Control (Mus musculus [2]): 58%
Control (Mus musculus [3]): 76%

O=C(O)CCCCN1C(=O)c2ccccc2C1=O
Control (Mus musculus [1]): 54%
Control (Mus musculus [2]): 77%
Control (Mus musculus [3]): 83%

CCOC(=O)CCN1C(=O)c2ccccc2S1(=O)=O
Control (Mus musculus [1]): 61%
Control (Mus musculus [2]): 71%
Control (Mus musculus [3]): 97%

O=C(O)CCN1C(=O)c2ccccc2S1(=O)=O
Control (Mus musculus [1]): 67%
Control (Mus musculus [2]): 47%
Control (Mus musculus [3]): 96%

CC(=O)CCN1Cc2ccccc2S1(=O)=O
Control (Mus musculus [1]): 78%
Control (Mus musculus [2]): 81%
Control (Mus musculus [3]): 87%

O=C(O)CCN1C(=O)c2ccccc2C1=O
Control (Mus musculus [1]): <58%
Control (Mus musculus [2]): <55%
Control (Mus musculus [3]): <74%

CCCCN1Cc2ccccc2C1=O
Control (Mus musculus [1]): 80%
Control (Mus musculus [2]): 62%
Control (Mus musculus [3]): 68%

O=C(O)CCCN1C(=O)c2ccccc2S1(=O)=O
Control (Mus musculus [1]): 48%
Control (Mus musculus [2]): 73%
Control (Mus musculus [3]): 85%

CC(=O)CCN1C(=O)c2ccccc2S1(=O)=O
Control (Mus musculus [1]): 51%
Control (Mus musculus [2]): 62%
Control (Mus musculus [3]): 60%

O=C1NCc2ccccc21
Control (Mus musculus [1]): 78%
Control (Mus musculus [2]): 87%
Control (Mus musculus [3]): 89%

CC(=O)CCCN1C(=O)c2ccccc2C1=O
Control (Mus musculus [1]): <59%
Control (Mus musculus [2]): <63%
Control (Mus musculus [3]): <71%

CC(=O)CCCN1C(=O)c2ccccc2S1(=O)=O
Control (Mus musculus [1]): 77%
Control (Mus musculus [2]): 77%
Control (Mus musculus [3]): 73%

O=C1NS(=O)(=O)c2ccccc21 [SACCHARIN]
Control (Mus musculus [1]): 51%
Control (Mus musculus [2]): 67%
Control (Mus musculus [3]): 68%

O=C(O)CCN1Cc2ccccc2C1=O
Control (Mus musculus [1]): 88%
Control (Mus musculus [2]): 97%
Control (Mus musculus [3]): 87%

CCCCN1Cc2ccccc2S1(=O)=O
Control (Mus musculus [1]): 76%
Control (Mus musculus [2]): 68%
Control (Mus musculus [3]): 71%

CCCCN1C(=O)c2ccccc2S1(=O)=O
Control (Mus musculus [1]): 76%
Control (Mus musculus [2]): 56%
Control (Mus musculus [3]): 76%

CC(=O)CN1C(=O)c2ccccc2C1=O
Control (Mus musculus [1]): <48%
Control (Mus musculus [2]): <67%
Control (Mus musculus [3]): 80%

CCCCN1C(=O)c2ccccc2C1=O
Control (Mus musculus [1]): 82%
Control (Mus musculus [2]): <54%
Control (Mus musculus [3]): <72%

O=C(O)CCCCN1C(=O)c2ccccc2S1(=O)=O
Control (Mus musculus [1]): 44%
Control (Mus musculus [2]): 68%
Control (Mus musculus [3]): 96%

CC(=O)CCN1C(=O)c2ccccc2C1=O
Control (Mus musculus [1]): <58%
Control (Mus musculus [2]): <63%
Control (Mus musculus [3]): <67%

O=C1NC(=O)c2ccccc21 [PHTHALIMIDE]
Control (Mus musculus [1]): 44%
Control (Mus musculus [2]): 57%
Control (Mus musculus [3]): 63%

CC(=O)CCN1Cc2ccccc2C1=O
Control (Mus musculus [1]): <83%
Control (Mus musculus [2]): <84%
Control (Mus musculus [3]): 88%

O=C(O)CCCCCN1C(=O)c2ccccc2S1(=O)=O
Control (Mus musculus [1]): 55%
Control (Mus musculus [2]): 76%
Control (Mus musculus [3]): 90%

O=C(O)CCN1Cc2ccccc2S1(=O)=O
Control (Mus musculus [1]): 76%
Control (Mus musculus [2]): 59%
Control (Mus musculus [3]): 73%

O=C(O)CCCN1C(=O)c2ccccc2C1=O
Control (Mus musculus [1]): 59%
Control (Mus musculus [2]): 68%
Control (Mus musculus [3]): 80%

CCCCCN1C(=O)c2ccccc2S1(=O)=O
Control (Mus musculus [1]): 62%
Control (Mus musculus [2]): 58%
Control (Mus musculus [3]): 106%

C=C(CN1C(=O)c2ccccc2S1(=O)=O)C(=O)O
Control (Mus musculus [1]): 101%
Control (Mus musculus [2]): 85%
Control (Mus musculus [3]): 85%

CC(=O)CN1C(=O)c2ccccc2S1(=O)=O
Control (Mus musculus [1]): 66%
Control (Mus musculus [2]): 52%
Control (Mus musculus [3]): 95%
